ChEMBL document CHEMBL2203218, “Evaluation of [(11)C]N-Methyl Lansoprazole as a Radiopharmaceutical for PET Imaging of Tau Neurofibrillary Tangles” (ACS Med Chem Lett, 2012)
One block for each molecule: values may come before it.

Tests used:
[1] = target: Microtubule-associated protein tau (Homo sapiens, UniProt P10636); assay: Binding affinity to heparin induced human Tau 441 at 50 pM to 500 nM after 30 mins
Cortex = assay: Drug uptake in human Tau expressing Sprague-Dawley rat cortex at 1 to 10 mCi by autoradiography analysis relative to wild type Sprague-Dawley rat brain; assay type: ADME, tissue-based; details: in vivo
[2] = Octanol-water partition coefficient, log P of the compound; assay type: physicochemical
Brain [3] = assay: Drug uptake in rhesus monkey brain at 5.4 mCi, iv after 3 mins by MicroPET analysis; assay type: ADME, organism-based, Macaca mulatta; details: in vivo, 0.05 h
Hippocampus = assay: Drug uptake in human Tau expressing Sprague-Dawley rat hippocampus at 1 to 10 mCi by autoradiography analysis relative to wild type Sprague-Dawley rat brain; assay type: ADME, tissue-based; details: in vivo
Rattus norvegicus = assay: Metabolic stability in anesthetized iv dosed Sprague-Dawley rat […] and HPLC analysis; assay type: ADME, organism-based; details: in vivo, in the assay text read “5 to 30 mins” for “5 to 60 mins”
Method in brief: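 Sprague-Dawley rats, anesthetized, received tracer via tail vein (three per time point). They were allowed to wake, then reanesthetized and sacrificed at 5, 15 and 30 min. Blood collected at each time was centrifuged, and the plasma was analyzed by HPLC and radio-TLC for parent and radioactive metabolites.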

Brain [4] = assay: Drug uptake in human Tau expressing Sprague-Dawley rat brain at 1 to 10 mCi by autoradiography analysis; assay type: ADME, tissue-based; details: in vivo
Liver = assay: Biodistribution in iv dosed Sprague-Dawley rat liver after 5 to 60 mins by gamma counting; assay type: ADME, organism-based; details: in vivo
Method in brief: (§1)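 Tracer reconstituted in ethanolic saline and injected via tail vein into anesthetized Sprague-Dawley rats (three per time point). Rats were allowed to wake, then reanesthetized and sacrificed at 5, 30 and 60 min postinjection for tissue distribution.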

Kidney = assay: Biodistribution in iv dosed Sprague-Dawley rat kidney after 5 to 60 mins by gamma counting; assay type: ADME, organism-based; details: in vivo; method in brief: as §1
Brain [5] = assay: Drug uptake in wild type Sprague-Dawley rat brain at 1 to 10 mCi by autoradiography analysis; assay type: ADME, tissue-based; details: in vivo
Brain [6] = assay: Drug uptake in rhesus monkey brain at 5.4 mCi, iv at 3 mins by MicroPET analysis; assay type: ADME, organism-based, Macaca mulatta; details: in vivo, 0.05 h
Brain [7] = assay: Drug uptake in Sprague-Dawley rat brain at 0.95 mCi, iv after 60 mins by MicroPET analysis; assay type: ADME, organism-based; details: in vivo, 1 h
Brain [8] = assay: Biodistribution in iv dosed Sprague-Dawley rat brain after 5 to 60 mins by gamma counting; assay type: ADME, organism-based; details: in vivo; method in brief: as §1
[9] = Drug uptake in human globus pallidus using bielschowsky staining by autoradiography analysis; assay type: ADME, tissue-based
Method in brief: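 PSP patient brain blocks were cut into 20 μm cryostat sections on slides and incubated with tracer for 10 min. Slides were washed, dried and exposed to film for 5 min. The same slides were then stained by modified Bielschowsky staining to locate tau NFTs for colocalization.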

Chain of Microtubule-associated protein tau (P10636 whole entry): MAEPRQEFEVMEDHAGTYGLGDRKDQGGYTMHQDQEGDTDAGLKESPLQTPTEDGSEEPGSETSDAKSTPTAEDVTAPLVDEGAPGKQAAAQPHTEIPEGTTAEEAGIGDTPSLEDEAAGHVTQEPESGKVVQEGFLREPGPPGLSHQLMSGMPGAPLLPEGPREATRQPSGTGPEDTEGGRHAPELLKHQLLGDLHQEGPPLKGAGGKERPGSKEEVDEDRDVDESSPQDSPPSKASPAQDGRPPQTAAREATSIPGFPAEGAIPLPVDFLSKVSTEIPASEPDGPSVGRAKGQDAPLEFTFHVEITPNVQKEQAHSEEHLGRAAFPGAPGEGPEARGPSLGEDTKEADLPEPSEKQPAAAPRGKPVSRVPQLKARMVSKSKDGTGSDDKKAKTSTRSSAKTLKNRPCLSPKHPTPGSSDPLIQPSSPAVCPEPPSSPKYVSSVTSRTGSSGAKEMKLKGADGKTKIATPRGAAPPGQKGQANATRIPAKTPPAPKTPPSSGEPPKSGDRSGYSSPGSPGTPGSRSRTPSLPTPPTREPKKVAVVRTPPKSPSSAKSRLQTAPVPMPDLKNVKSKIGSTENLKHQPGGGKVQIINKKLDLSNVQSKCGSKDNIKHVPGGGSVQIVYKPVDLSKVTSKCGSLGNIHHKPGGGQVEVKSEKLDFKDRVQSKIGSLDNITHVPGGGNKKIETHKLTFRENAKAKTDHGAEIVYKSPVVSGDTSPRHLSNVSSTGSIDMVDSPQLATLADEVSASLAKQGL

SMILES: Cc1c(OCC(F)(F)F)ccnc1C[S+]([O-])c1nc2ccccc2[nH]1 (stereo unspecified) [LANSOPRAZOLE]
Ki [1]: 2.5 nM

Bmax ([1]; tested as the 11C-labelled form): 0.214 fmol/µg
SMILES: Cc1c(OCC(F)(F)F)ccnc1C[S+]([O-])c1nc2ccccc2n1C (stereo unspecified)

Drug uptake (Cortex): 12%
Kd [1]: 0.7 nM
logP [2]: 2.18
Drug uptake (Brain [3]): 500 nCi/cc
Drug uptake (Hippocampus): 4%
Stability (Rattus norvegicus): Unstable
Drug uptake (Brain [4]): Active
Drug uptake (Liver): Active
Drug uptake (Kidney): Active
Drug uptake (Brain [5]): Active
Drug uptake (Brain [6]): 1600 nCi/cc
Drug uptake (Brain [7]): Not Active
Drug uptake (Brain [8]): Not Active
Drug uptake [9]: Active
SMILES: Cc1c(OCC(F)(F)F)ccnc1C[S+]([O-])c1nc2ccccc2n1[11CH3] (stereo unspecified)
